What was measured:
[1] = biological target: G-protein coupled receptor 183 (Rattus norvegicus) (UniProt D4A7K7); experiment: Agonist activity at Go2-q-coupled rat EBI2 expressed in COS7 cell membranes assessed as stimulation of [35S]GTPgammaS binding at 1 uM preincubated for 20 mins followed by [35S]GTPgammaS addition and measured after 1 hr by scintillation counting analysis relative to control; settings: Membrane, filed as agonist, time 80.0 min
In short: (§1)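 [35S]GTPγS binding measured on COS7 cells transiently transfected with human, rat or mouse EBI2, using a Gαo2 chimera set-up. Concentration-response testing ran up to a top concentration of 1. EC50 and % Emax were taken from the curves, with Emax referenced to 7α,25-OHC.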

[2] = biological target: T1, G-protein coupled receptor 183 (Homo sapiens, UniProt P32249); experiment: Agonist activity at Go2-q-coupled human EBI2 expressed in COS7 cell membranes assessed as stimulation of [35S]GTPgammaS binding preincubated for 20 mins followed by [35S]GTPgammaS addition and measured after 1 hr by scintillation counting analysis; format: functional, Membrane; in short: as §1
T1 sequence (P32249 whole entry): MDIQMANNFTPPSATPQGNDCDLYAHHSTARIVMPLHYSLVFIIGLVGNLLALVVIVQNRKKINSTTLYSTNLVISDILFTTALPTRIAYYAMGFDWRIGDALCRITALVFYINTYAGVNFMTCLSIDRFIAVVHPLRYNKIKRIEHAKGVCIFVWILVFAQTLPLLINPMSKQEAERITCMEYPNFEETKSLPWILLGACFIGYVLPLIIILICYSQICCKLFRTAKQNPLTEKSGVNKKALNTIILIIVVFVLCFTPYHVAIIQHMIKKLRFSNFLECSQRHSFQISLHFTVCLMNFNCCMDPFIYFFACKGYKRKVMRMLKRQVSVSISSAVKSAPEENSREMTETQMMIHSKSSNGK

[3] = biological target: G-protein coupled receptor 183 (Mus musculus, UniProt Q3U6B2); experiment: Agonist activity at Go2-q-coupled mouse EBI2 expressed in COS7 cell membranes assessed as stimulation of [35S]GTPgammaS binding preincubated for 20 mins followed by [35S]GTPgammaS addition and measured after 1 hr by scintillation counting analysis; format: functional, Membrane; in short: as §1
Sequence of G-protein coupled receptor 183 (Mus musculus, UniProt Q3U6B2) (Q3U6B2 whole entry): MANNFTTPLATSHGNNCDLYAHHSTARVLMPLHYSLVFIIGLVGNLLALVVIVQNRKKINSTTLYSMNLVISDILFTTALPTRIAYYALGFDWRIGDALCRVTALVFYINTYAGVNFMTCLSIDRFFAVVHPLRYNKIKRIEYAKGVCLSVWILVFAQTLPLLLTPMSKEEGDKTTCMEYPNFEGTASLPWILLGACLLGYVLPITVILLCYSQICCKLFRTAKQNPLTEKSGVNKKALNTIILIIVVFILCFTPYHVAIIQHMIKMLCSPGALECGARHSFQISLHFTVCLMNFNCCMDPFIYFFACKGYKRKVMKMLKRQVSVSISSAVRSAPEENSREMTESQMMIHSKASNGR

[4] = biological target: G-protein coupled receptor 183 (Mus musculus) (UniProt Q3U6B2); experiment: Agonist activity at Go2-q-coupled mouse EBI2 expressed in COS7 cell membranes assessed as stimulation of [35S]GTPgammaS binding at 1 uM preincubated for 20 mins followed by [35S]GTPgammaS addition and measured after 1 hr by scintillation counting analysis relative to control; format: functional; settings: Membrane, filed as agonist, time 80.0 min; in short: as §1
Sequence of G-protein coupled receptor 183 (Mus musculus) (Q3U6B2 whole entry): as above

[5] = biological target: G-protein coupled receptor 183 (Rattus norvegicus, UniProt D4A7K7); experiment: Agonist activity at Go2-q-coupled rat EBI2 expressed in COS7 cell membranes assessed as stimulation of [35S]GTPgammaS binding preincubated for 20 mins followed by [35S]GTPgammaS addition and measured after 1 hr by scintillation counting analysis; parameters: species or system Membrane; in short: as §1
Sequence of G-protein coupled receptor 183 (Rattus norvegicus, UniProt D4A7K7) (D4A7K7 whole entry): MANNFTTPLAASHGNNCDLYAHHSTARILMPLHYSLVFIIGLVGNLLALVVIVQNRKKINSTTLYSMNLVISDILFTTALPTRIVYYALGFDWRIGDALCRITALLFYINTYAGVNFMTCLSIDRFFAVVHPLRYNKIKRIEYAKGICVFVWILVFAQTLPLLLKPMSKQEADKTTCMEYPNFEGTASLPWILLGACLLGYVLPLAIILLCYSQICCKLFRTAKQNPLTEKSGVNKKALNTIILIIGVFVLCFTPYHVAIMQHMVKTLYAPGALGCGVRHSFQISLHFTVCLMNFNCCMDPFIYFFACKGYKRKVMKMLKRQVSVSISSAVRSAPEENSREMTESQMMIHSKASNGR

[6] = biological target: T1, G-protein coupled receptor 183; experiment: Agonist activity at Go2-q-coupled human EBI2 expressed in COS7 cell membranes assessed as stimulation of [35S]GTPgammaS binding at 1 uM preincubated for 20 mins followed by [35S]GTPgammaS addition and measured after 1 hr by scintillation counting analysis relative to control; format: functional; settings: Membrane, filed as agonist, time 80.0 min; in short: as §1
[7] = biological target: T1, G-protein coupled receptor 183; experiment: Agonist activity at Go2-q-coupled EBI2 (unknown origin) expressed in COS7 cell membranes assessed as stimulation of [35S]GTPgammaS binding preincubated for 20 mins followed by [35S]GTPgammaS addition and measured after 1 hr by scintillation counting analysis; format: functional, Membrane
In short: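 [35S]GTPγS binding measured in membranes of COS7 cells transiently transfected with human, rat or mouse EBI2, with receptor coupled through Go2. Compounds tested as concentration-response series (log M plots) to give EC50 and % Emax for each species' receptor.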

[8] = Metabolic stability in human liver microsomes assessed as half life; format: ADME, Microsome
[9] = Metabolic stability in rat liver microsomes assessed as half life; format: ADME, Microsome
[10] = Metabolic stability in mouse liver microsomes assessed as half life; format: ADME, Microsome
[11] = Elimination half-life in po dosed mouse; format: ADME, organism-based; settings: in vivo, read-out: beta t1/2 (converted)
[12] = Terminal half life in mouse at 20 mg/kg, sc; format: ADME, organism-based; settings: in vivo, read-out: beta t1/2 (converted)
[13] = Tmax in mouse at 20 mg/kg, ip; format: ADME, organism-based; settings: in vivo
[14] = Cmax in mouse at 20 mg/kg, ip; format: ADME, organism-based; parameters: route intraperitoneal, dose 20 mg/kg; settings: in vivo
[15] = AUClast in mouse at 20 mg/kg, ip; format: ADME, organism-based; parameters: route intraperitoneal, time 0 - last, dose 20 mg/kg; settings: in vivo
[16] = Cmax in mouse at 20 mg/kg, sc; format: ADME, organism-based; parameters: route subcutaneous, dose 20 mg/kg; settings: in vivo
[17] = Terminal half life in mouse at 20 mg/kg, ip; format: ADME, organism-based; settings: in vivo, read-out: beta t1/2 (converted)
[18] = Tmax in mouse at 20 mg/kg, sc; format: ADME, organism-based; settings: in vivo
[19] = AUClast in mouse at 20 mg/kg, sc; format: ADME, organism-based; parameters: time 0 - last, route subcutaneous, dose 20 mg/kg; settings: in vivo

Sequence of G-protein coupled receptor 183 (Rattus norvegicus) (D4A7K7 whole entry): as above

Emax [1]	EC50 [2]	EC50 [3]	Emax [4]	EC50 [5]	Emax [6]	Structure (SMILES)	EC50 [7]	half-life [8]	half-life [9]	half-life [10]	also measured
88%	4.1 nM	14.4 nM	60%	14.4 nM	100%	C[C@H](CCCC(C)(C)O)[C@H]1CC[C@H]2[C@H]3[C@H](CC[C@]12C)[C@@]1(C)CC[C@H](O)CC1=C[C@@]3(O)C(F)(F)F					
						CC(CO)CCC[C@@H](C)[C@H]1CC[C@H]2[C@H]3C(CC[C@]12C)[C@@]1(C)CC[C@H](O)CC1=C[C@H]3O (single isomer, unassigned)	1.3 nM				
						CC(CO)CCC[C@@H](C)[C@H]1CC[C@H]2[C@H]3C(CC[C@]12C)[C@@]1(C)CC[C@H](O)CC1=C[C@@H]3O (single isomer, unassigned)	51 nM				
116%	0.102 nM	1.64 nM	136%	1.08 nM	122%	C[C@H](CCCC(C)(C)O)[C@H]1CC[C@H]2[C@H]3[C@H](CC[C@]12C)[C@@]1(C)CC[C@H](O)CC1=C[C@]3(O)C(F)(F)F		131 min	31 min	> 180 min	half-life [11]: 600 min
						C[C@H](CCCC(C)(C)O)[C@H]1CC[C@H]2[C@@H]3[C@@H](O)C=C4C[C@@H](O)CC[C@]4(C)[C@H]3CC[C@]12C	2.1 nM				

Structure (SMILES)	Emax [1]	EC50 [2]	EC50 [3]	Emax [4]	EC50 [5]	Emax [6]	EC50 [7]	half-life [8]	half-life [9]	half-life [10]	also measured
C[C@H](CCCC(C)(C)O)[C@H]1CC[C@H]2[C@@H]3[C@H](O)C=C4C[C@@H](O)CC[C@]4(C)[C@H]3CC[C@]12C	100%	0.032 nM	0.702 nM	100%	1.31 nM	100%	0.14 nM	30 min	15 min	11 min	half-life [12]: 30 min; Tmax [13]: 15 min; Cmax [14]: 4460 ng/mL; AUC(0-t) [15]: 2940 ng·h/mL; Cmax [16]: 4340 ng/mL; half-life [17]: 24 min; Tmax [18]: 19.8 min; AUC(0-t) [19]: 3140 ng·h/mL

— ChEMBL document CHEMBL4715765, “Fluoro analogs of bioactive oxy-sterols: Synthesis of an EBI2 agonist with enhanced metabolic stability” (Bioorg Med Chem Lett, 2016)
